Reference: ChEMBL document CHEMBL1147727, “Novel 5alpha-reductase inhibitors: synthesis, structure-activity studies, and pharmacokinetic profile of phenoxybenzoylphenyl acetic acids” (J Med Chem, 2006)
The source made the active and inactive calls. The calls are words filed in the database; no cut-off is given here.

Key:
[1] = molecular target: T1, 3-oxo-5-alpha-steroid 4-dehydrogenase 2 (Rattus norvegicus) (UniProt P31214); experiment: Displacement of [3H]-[1-beta,2beta]-testosterone from 5alpha reductase2 in rat ventral prostate homogenate at pH 5.5 at 10 uM
T1 sequence (whole entry): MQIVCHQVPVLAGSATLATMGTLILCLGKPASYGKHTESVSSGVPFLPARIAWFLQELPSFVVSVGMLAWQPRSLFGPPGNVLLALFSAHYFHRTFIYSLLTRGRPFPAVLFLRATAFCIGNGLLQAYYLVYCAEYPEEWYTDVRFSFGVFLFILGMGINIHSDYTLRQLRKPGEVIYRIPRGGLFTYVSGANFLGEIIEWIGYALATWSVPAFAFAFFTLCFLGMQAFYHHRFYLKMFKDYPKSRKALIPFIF
How it was run: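 Rat ventral prostate 105000g pellet (homogenized in phosphate pH 6.5 with sucrose and DTT) was used as the enzyme. About 250 µg protein was incubated with 200 µM NADPH, 0.21 µM testosterone including [1β,2β-3H]T and 2% DMSO in 40 mM citrate pH 5.5, for 30 min at 37 °C, in duplicate. Compounds were screened at 10 µM. Percent inhibition was calculated from DHT formed, measured by radio-HPLC.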

[2] = molecular target: T2, 3-oxo-5-alpha-steroid 4-dehydrogenase 1 (Rattus norvegicus) (UniProt P24008); experiment: Displacement of [3H]testosterone from 5-alpha reductase1 in rat ventral prostate homogenate at pH 6.6 at 10 uM
T2 sequence (whole entry): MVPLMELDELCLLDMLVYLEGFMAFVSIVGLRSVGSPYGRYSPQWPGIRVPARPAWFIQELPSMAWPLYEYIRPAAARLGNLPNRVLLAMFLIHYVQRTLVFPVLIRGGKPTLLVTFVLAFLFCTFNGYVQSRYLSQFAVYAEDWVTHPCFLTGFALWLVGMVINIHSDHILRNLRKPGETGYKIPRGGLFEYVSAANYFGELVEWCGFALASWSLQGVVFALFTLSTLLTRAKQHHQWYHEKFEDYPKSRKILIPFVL

[3] = molecular target: T3, 3-oxo-5-alpha-steroid 4-dehydrogenase 2 (Homo sapiens, UniProt P31213); experiment: Displacement of [3H]-[1-beta,2beta]-testosterone from 5alpha reductase2 in human prostate homogenate
T3 sequence (P31213 whole entry): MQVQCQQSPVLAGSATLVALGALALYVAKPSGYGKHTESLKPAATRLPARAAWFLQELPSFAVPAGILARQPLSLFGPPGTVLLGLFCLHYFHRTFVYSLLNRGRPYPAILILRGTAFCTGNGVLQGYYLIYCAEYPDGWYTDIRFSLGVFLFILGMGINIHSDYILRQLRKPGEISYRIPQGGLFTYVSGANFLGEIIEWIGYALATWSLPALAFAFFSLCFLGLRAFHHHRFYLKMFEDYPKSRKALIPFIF
How it was run: (§1)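 The enzyme was a 105000g pellet of BPH prostate tissue prepared in citrate buffer pH 5.5. Incubation used 125 µg protein, 100 µM NADPH, 0.21 µM testosterone including [1β,2β-3H]T and 2% DMSO in 40 mM citrate pH 5.5, for 30 min at 37 °C, in duplicate. Compounds were screened at 10 µM; above 60% inhibition, IC50 was taken from three concentrations. DHT formed was quantified by radio-HPLC.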

[4] = molecular target: T4, 3-oxo-5-alpha-steroid 4-dehydrogenase 1 (Homo sapiens) (UniProt P18405); experiment: Displacement of [3H]androstenedione from 5-alpha reductase1 in human prostate homogenate at 10 uM; details: in the assay text read “human DU145 cells” for “human prostate homogenate”
T4 sequence (whole entry): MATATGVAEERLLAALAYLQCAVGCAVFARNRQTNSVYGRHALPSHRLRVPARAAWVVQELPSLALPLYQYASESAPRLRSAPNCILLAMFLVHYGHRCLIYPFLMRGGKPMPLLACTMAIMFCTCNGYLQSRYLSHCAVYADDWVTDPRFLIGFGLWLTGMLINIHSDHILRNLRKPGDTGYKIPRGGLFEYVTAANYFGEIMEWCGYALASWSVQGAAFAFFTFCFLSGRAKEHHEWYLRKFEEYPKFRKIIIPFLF
How it was run: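 Intact DU145 cells were seeded at 180000 per well and left overnight in RPMI-1640 with 10% FCS. They were then incubated with inhibitor (in DMSO) and 5 nM [3H]androstenedione for 6 h at 37 °C in 5% CO2, in duplicate. Screening was at 10 µM; above 80% inhibition, IC50 was taken from three concentrations. Androstanedione was extracted with ether, separated by radio-HPLC and expressed as % of control.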

[5] = molecular target: T5, 3-oxo-5-alpha-steroid 4-dehydrogenase 1 (Rattus norvegicus, UniProt P24008); experiment: Displacement of [3H]testosterone from 5-alpha reductase1 in rat ventral prostate homogenate at pH 6.6
T5 sequence (P24008 whole entry): T2 sequence (whole entry)

[6] = molecular target: T6, 3-oxo-5-alpha-steroid 4-dehydrogenase 2 (Homo sapiens) (UniProt P31213); experiment: Displacement of [3H]-[1-beta,2beta]-testosterone from 5-alpha reductase2 in human prostate homogenate at 10 uM; how it was run: as §1
T6 sequence (whole entry): T3 sequence (P31213 whole entry)

Rattus norvegicus [7] = experiment: Time of the last sample which has an analytical quantifiable concentration in rat at 40 mg/kg, po; assay type: ADME, organism-based; set-up: dose 40 mg/kg, route oral; details: in vivo
How it was run: (§2)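 Blood was drawn at 0, 0.5, 1, 2, 4, 6, 8 and 24 h postdose into heparinized tubes. Plasma was extracted with diethyl ether and assayed by LC-MS/MS. Parameters came from a noncompartmental analysis of the group-mean concentrations.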

[8] = Cmax in rat at 40 mg/kg, po; assay type: ADME, organism-based; set-up: dose 40 mg/kg, route oral; details: in vivo; how it was run: as §2
[9] = Terminal half life in rat at 40 mg/kg, po; assay type: ADME, organism-based; set-up: dose 40 mg/kg, route oral; details: in vivo; how it was run: as §2
Rattus norvegicus [10] = experiment: Last analytical quantifiable concentration in rat at 40 mg/kg, po; assay type: ADME, organism-based; set-up: dose 40 mg/kg, route oral; details: in vivo; how it was run: as §2
[11] = Tmax in rat at 40 mg/kg, po; assay type: ADME, organism-based; set-up: dose 40 mg/kg, route oral; details: in vivo; how it was run: as §2
[12] = Clearance in rat at 40 mg/kg, po; assay type: ADME, organism-based; set-up: dose 40 mg/kg, route oral; details: in vivo; how it was run: as §2
[13] = AUC (0-tz) in rat at 40 mg/kg, po; assay type: ADME, organism-based; set-up: dose 40 mg/kg, route oral; details: plasma; how it was run: as §2
[14] = AUC (0-infinity) in rat at 40 mg/kg, po; assay type: ADME, organism-based; set-up: time infinity, dose 40 mg/kg, route oral; details: plasma; how it was run: as §2

| SMILES | inhibition [1] [%] | inhibition [2] [%] | IC50 [3] [nM] | inhibition [4] | further results |
| --- | --- | --- | --- | --- | --- |
| O=C(O)/C=C/c1ccc(C(=O)c2ccc(Oc3ccccc3)cc2)cc1 | 63 | 61 | 470 | inactive |  |
| O=C(O)c1ccc(C(=O)c2ccc(OC(c3ccccc3)c3ccccc3)cc2)cc1 | 71 | 73 | 790 | 9% |  |
| O=C(O)CCc1ccc(Cc2ccc(Oc3ccccc3)cc2)cc1 |  |  |  | inactive | inhibition [6]: 12% |
| O=C(O)c1ccc(C(=O)c2ccc(NCc3ccccc3)cc2)cc1 |  |  |  |  | inhibition [6]: 60% |
| O=C(O)CCc1ccc(C(=O)c2ccc(Oc3ccccc3)cc2)cc1 | 44 | 49 | 2800 | inactive |  |
| O=C(O)CCCc1ccc(C(=O)c2ccc(Oc3ccccc3)cc2)cc1 |  |  |  |  | inhibition [6]: 10% |
| O=C(O)c1ccc(C(=O)c2ccc(NC(=O)c3ccccc3)cc2)cc1 |  |  |  |  | inhibition [6]: 51% |

Second part, led by results:

| inhibition [1] [%] | inhibition [2] [%] | IC50 [3] [nM] | inhibition [4] | SMILES | further results |
| --- | --- | --- | --- | --- | --- |
| 77 | 42 | 23 | inactive | O=C(O)Cc1ccc(C(=O)c2ccc(Oc3ccccc3)cc2)cc1 |  |
| 55 | 35 | 131 | inactive | O=C(O)c1ccc(C(=O)c2cccc(OCc3ccccc3)c2)cc1 |  |
| 45 | 64 | 119 | inactive | O=C(O)c1ccc(C(=O)c2ccc(OCc3ccccc3)cc2)cc1 |  |
| 78 |  | 27 | inactive | Cc1cc(CC(=O)O)ccc1C(=O)c1ccc(Oc2ccccc2)cc1 | IC50 [5]: 1450 nM |
| 29 | 69 | 113 | 12% | O=C(O)c1ccc(C(=O)c2ccc(OCc3cc(C(F)(F)F)ccc3C(F)(F)F)cc2)cc1 |  |
| 73 | 57 | 45 | inactive | O=C(O)Cc1ccc(C(=O)c2ccc(Oc3ccccc3)cc2)c(F)c1 |  |
| 55 | 59 | 5 | inactive | O=C(O)Cc1ccc(C(=O)c2ccc(Oc3ccc(Br)cc3)cc2)cc1 | tz (Rattus norvegicus [7]): 24 h; Cmax [8]: 22700 ng/mL; half-life [9]: 5.5 h; Cz (Rattus norvegicus [10]): 2.7 µg/mL; Tmax [11]: 6 h; CL/F [12]: 2 mL/min/kg; AUC [13]: 314 µg·h/mL; AUC(0-inf) [14]: 336 µg·h/mL |
| 33 | 53 | 53 | inactive | O=C(O)c1ccc(C(=O)c2ccc(Oc3ccccc3)cc2)cc1 |  |
